In ChEMBL document CHEMBL1145082 (J Med Chem, 2003):
pIC50: −log10 of the molar value.

What was measured:
[1] = biological target: 3-phosphoinositide-dependent protein kinase 1 (Homo sapiens) (UniProt O15530); test: Inhibition of human 3-phosphoinositide-dependent protein kinase 1 at 10 uM; design: scale not given: the % may be the effect or the level left
Procedure, shortened: (§1)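 Outsourced selectivity panel. Each kinase phosphorylated its own peptide or protein substrate in the presence of 10 µM compound and 10 µM ATP, within the linear time range. Activity given as mean percent of control incubations from duplicate determinations.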

[2] = biological target: AMP-activated protein kinase, AMPK (Homo sapiens) (UniProt P54646+O43741+P54619+Q9UGJ0+Q9Y478+Q13131+Q9UGI9); test: Inhibition of rat liver AMP-activated Protein Kinase at 10 uM; design: scale not given: the % may be the effect or the level left; settings: target entry is the homologue from another species
Procedure, shortened: (§2)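 Upstate kinase selectivity panel: each kinase phosphorylated its peptide or protein substrate with 10 µM compound present and 10 µM ATP. Reactions were linear with time. Activity is reported as the mean percentage of control incubations, from duplicate determinations.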

[3] = biological target: Tyrosine-protein kinase Blk (Homo sapiens) (UniProt P51451); test: Inhibition of Blk (B lymphocyte kinase) at 10 uM; design: scale not given: the % may be the effect or the level left; procedure, shortened: as §1
[4] = biological target: Calcium/calmodulin-dependent protein kinase type IV (Homo sapiens) (UniProt Q16566); test: Inhibition of Calcium/calmodulin-dependent protein kinase type IV at 10 uM; design: scale not given: the % may be the effect or the level left; procedure, shortened: as §1
[5] = biological target: Cyclin-dependent kinase 2/cyclin E (Homo sapiens) (UniProt P24864+P24941+O96020); test: Inhibition of Cyclin-dependent kinase 2-cyclin E at 10 uM; format: protein-complex assay; design: scale not given: the % may be the effect or the level left; procedure, shortened: as §1
[6] = Inhibition of Casein Kinase I; design: species or system Rattus norvegicus
Procedure, shortened: (§3)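 Reaction started with 30–150 ng kinase, run 1 h at 30 °C. Peptides captured on streptavidin plates and counted. IC50 from 6–10 concentrations; ≥3 experiments in duplicate; ± SEM.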

Saccharomyces cerevisiae = test: Inhibition of yeast Casein kinase I at 10 uM; design: scale not given: the % may be the effect or the level left; procedure, shortened: as §2
[7] = biological target: Cyclin-dependent kinase 1 (Homo sapiens, UniProt P06493); test: Inhibition of Cyclin-dependent kinase 1; procedure, shortened: as §3
[8] = biological target: Tyrosine-protein kinase CSK (Homo sapiens) (UniProt P41240); test: Inhibition of Csk tyrosine kinase at 10 uM; design: scale not given: the % may be the effect or the level left; procedure, shortened: as §1
[9] = biological target: Cyclin-dependent kinase 2 (Homo sapiens, UniProt P24941); test: Inhibition of Cyclin-dependent kinase 2 (CDK2); procedure, shortened: as §3
[10] = biological target: Cyclin-dependent kinase 5/CDK5 activator 1 (Homo sapiens) (UniProt Q00535+Q15078); test: Inhibition of Cyclin-dependent kinase 5-p35nck5a at 10 uM; format: protein-complex assay; design: scale not given: the % may be the effect or the level left; procedure, shortened: as §1
[11] = biological target: CDK6/cyclin D3 (Homo sapiens) (UniProt P30281+Q00534); test: Inhibition of Cyclin-dependent kinase 6-cyclin D3 at 10 uM; format: protein-complex assay; design: scale not given: the % may be the effect or the level left; procedure, shortened: as §1
[12] = biological target: Cyclin-dependent kinase 7/ cyclin H (Homo sapiens) (UniProt P51946+P50613); test: Inhibition of cyclin-dependent kinase 7-cyclin H at 10 uM; format: protein-complex assay; design: scale not given: the % may be the effect or the level left; procedure, shortened: as §1
[13] = biological target: Tyrosine-protein kinase Fyn (Homo sapiens) (UniProt P06241); test: Inhibition of human Fyn tyrosine kinase at 10 uM; design: scale not given: the % may be the effect or the level left; procedure, shortened: as §1
[14] = biological target: Glycogen synthase kinase-3 beta (Homo sapiens) (UniProt P49841); test: Inhibition of human glycogen synthase kinase-3beta (GSK3-beta) at 10 uM; design: scale not given: the % may be the effect or the level left; procedure, shortened: as §2
[15] = biological target: Inhibitor of nuclear factor kappa-B kinase subunit beta (Homo sapiens) (UniProt O14920); test: Inhibition of I-kappa-B-kinase beta at 10 uM; design: scale not given: the % may be the effect or the level left; procedure, shortened: as §1
[16] = biological target: Inhibitor of nuclear factor kappa-B kinase subunit alpha (Homo sapiens) (UniProt O15111); test: Inhibition of I kappa-B kinase alpha (IKK) at 10 uM; design: scale not given: the % may be the effect or the level left; procedure, shortened: as §1
[17] = biological target: MAP kinase-activated protein kinase 2 (Homo sapiens) (UniProt P49137); test: Inhibition of human MAP kinase-activated protein kinase 2 at 10 uM; design: scale not given: the % may be the effect or the level left; procedure, shortened: as §1
[18] = biological target: Ribosomal protein S6 kinase alpha-5 (Homo sapiens) (UniProt O75582); test: Inhibition of human MSK-1 kinase at 10 uM; design: scale not given: the % may be the effect or the level left; procedure, shortened: as §1
[19] = biological target: Mitogen-activated protein kinase 1 (Mus musculus) (UniProt P63085); test: Inhibition of mouse Mitogen-activated protein kinase 2 at 10 uM; design: scale not given: the % may be the effect or the level left; procedure, shortened: as §2
[20] = biological target: Dual specificity mitogen-activated protein kinase kinase 4 (Mus musculus) (UniProt P47809); test: Inhibition of mouse Mitogen activated protein kinase kinase 4 at 10 uM; design: scale not given: the % may be the effect or the level left; procedure, shortened: as §2
[21] = biological target: Dual specificity mitogen-activated protein kinase kinase 7 (Homo sapiens) (UniProt O14733); test: Inhibition of human Mitogen activated protein kinase kinase 7 beta at 10 uM; design: scale not given: the % may be the effect or the level left; procedure, shortened: as §1
[22] = biological target: Platelet-derived growth factor receptor alpha (Homo sapiens) (UniProt P16234); test: Inhibition of Platelet-derived growth factor receptor alpha at 10 uM; design: scale not given: the % may be the effect or the level left; procedure, shortened: as §1
[23] = biological target: T1, Protein kinase C beta type (Homo sapiens, UniProt P05771); test: Inhibition of human Protein kinase C beta 2 at 10 uM; design: scale not given: the % may be the effect or the level left; procedure, shortened: as §1
[24] = biological target: RAF proto-oncogene serine/threonine-protein kinase (Homo sapiens) (UniProt P04049); test: Inhibition of human RAF proto-oncogene serine/threonine-protein kinase (c-RAF) at 10 uM; design: scale not given: the % may be the effect or the level left; procedure, shortened: as §1
Bos taurus = species: Bos taurus; test: Inhibition of bovine Protein kinase A at 10 uM; design: scale not given: the % may be the effect or the level left; procedure, shortened: as §1
[25] = biological target: RAC-alpha serine/threonine-protein kinase (Homo sapiens) (UniProt P31749); test: Inhibition of human Protein kinase B alpha at 10 uM; design: scale not given: the % may be the effect or the level left; procedure, shortened: as §1
[26] = biological target: Protein kinase C gamma type (Homo sapiens, UniProt P05129); test: Inhibition of human Protein kinase C gamma at 10 uM; design: scale not given: the % may be the effect or the level left; procedure, shortened: as §1
[27] = biological target: T1, Protein kinase C beta type; test: Inhibition of Protein kinase C beta 2
Procedure, shortened: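 Recombinant human PKCα, PKCγ or PKCβII (5–10 mU) phosphorylating histone H1 (0.1 mg/mL) with 33P-ATP, total ATP 10 µM. Buffer 50 mM Hepes pH 7.4 with Triton X-100, CaCl2, Mg acetate, phosphatidylserine and diacylglycerol. Run 40 min at room temperature, stopped with phosphoric acid, then P30 filter counting.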

[28] = Inhibitory activity against Protein kinase A was determined
[29] = biological target: Protein kinase C alpha type (Homo sapiens, UniProt P17252); test: Inhibition of human Protein kinase C alpha at 10 uM; design: scale not given: the % may be the effect or the level left; procedure, shortened: as §1
[30] = biological target: MAP kinase-activated protein kinase 5 (Homo sapiens) (UniProt Q8IW41); test: Inhibition of human Protein kinase PRAK at 10 uM; design: scale not given: the % may be the effect or the level left; procedure, shortened: as §1
[31] = biological target: T2, Protein kinase C theta type (Homo sapiens, UniProt Q04759); test: Inhibition of Protein kinase C theta at 10 uM; design: scale not given: the % may be the effect or the level left; procedure, shortened: as §1
[32] = biological target: T2, Protein kinase C theta type; test: Inhibition of Protein kinase C theta
Procedure, shortened: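 Recombinant human PKCθ (5–10 mU) with histone H1 (0.1 mg/mL) and 33P-ATP, total ATP 10 µM, in 8 mM MOPS pH 7.0, 0.2 mM EDTA, 10 mM Mg acetate. Run 40 min at room temperature, stopped with phosphoric acid, then P30 filter counting. IC50 from 6–10 concentrations; ≥3 experiments in duplicate; ± SEM.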

[33] = biological target: Ribosomal protein S6 kinase (P70S6K) (Homo sapiens) (UniProt Q9UBS0+P23443); test: Inhibition of human Ribosomal protein S6 kinase (p70S6K) at 10 uM; format: protein-complex assay; design: scale not given: the % may be the effect or the level left; procedure, shortened: as §2
[34] = biological target: Proto-oncogene tyrosine-protein kinase Src (Homo sapiens) (UniProt P12931); test: Inhibition of human Src tyrosine kinase at 10 uM; design: scale not given: the % may be the effect or the level left; procedure, shortened: as §2
[35] = biological target: Mitogen-activated protein kinase 11 (Homo sapiens) (UniProt Q15759); test: Inhibition of human Stress activated protein kinase 2b at 10 uM; design: scale not given: the % may be the effect or the level left; procedure, shortened: as §2
[36] = Inhibition of Vascular endothelial growth factor receptor 2; design: species or system Homo sapiens; procedure, shortened: as §3

Chain of Cyclin-dependent kinase 1 (P06493 whole entry): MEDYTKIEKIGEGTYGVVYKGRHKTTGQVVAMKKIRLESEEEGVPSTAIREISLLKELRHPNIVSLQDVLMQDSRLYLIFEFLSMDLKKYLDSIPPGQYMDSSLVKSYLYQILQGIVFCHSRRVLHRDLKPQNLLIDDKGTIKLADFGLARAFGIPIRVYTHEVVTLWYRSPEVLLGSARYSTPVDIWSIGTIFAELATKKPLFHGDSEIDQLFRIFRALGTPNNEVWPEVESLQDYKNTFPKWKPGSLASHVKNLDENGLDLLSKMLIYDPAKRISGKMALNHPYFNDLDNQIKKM
Chain of Dual specificity mitogen-activated protein kinase kinase 7 (Homo sapiens) (O14733 whole entry): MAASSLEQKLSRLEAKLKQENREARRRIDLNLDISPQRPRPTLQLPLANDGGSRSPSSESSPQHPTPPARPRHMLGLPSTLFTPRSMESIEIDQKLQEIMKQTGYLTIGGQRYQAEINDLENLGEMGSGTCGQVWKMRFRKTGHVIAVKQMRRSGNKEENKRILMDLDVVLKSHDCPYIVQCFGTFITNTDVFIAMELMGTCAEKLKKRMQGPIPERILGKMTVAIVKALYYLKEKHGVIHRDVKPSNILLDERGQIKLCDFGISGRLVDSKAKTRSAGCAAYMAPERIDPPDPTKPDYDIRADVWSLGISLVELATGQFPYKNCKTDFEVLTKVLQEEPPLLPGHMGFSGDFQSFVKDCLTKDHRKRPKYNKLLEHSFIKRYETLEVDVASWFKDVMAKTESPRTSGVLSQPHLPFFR
Chain of Calcium/calmodulin-dependent protein kinase type IV (Homo sapiens) (Q16566 whole entry): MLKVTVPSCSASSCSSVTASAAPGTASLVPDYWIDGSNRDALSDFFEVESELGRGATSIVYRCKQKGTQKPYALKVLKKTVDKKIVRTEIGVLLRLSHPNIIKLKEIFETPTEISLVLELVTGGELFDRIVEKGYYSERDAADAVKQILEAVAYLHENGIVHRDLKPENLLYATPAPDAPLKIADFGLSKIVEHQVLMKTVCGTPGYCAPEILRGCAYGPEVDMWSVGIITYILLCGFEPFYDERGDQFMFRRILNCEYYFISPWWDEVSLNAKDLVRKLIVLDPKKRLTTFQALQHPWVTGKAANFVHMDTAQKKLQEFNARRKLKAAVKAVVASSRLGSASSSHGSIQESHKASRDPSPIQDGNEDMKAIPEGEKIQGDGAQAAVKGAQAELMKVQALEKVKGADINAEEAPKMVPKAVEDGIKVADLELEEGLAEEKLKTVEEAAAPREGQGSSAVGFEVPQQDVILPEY
Chain of Inhibitor of nuclear factor kappa-B kinase subunit beta (Homo sapiens) (O14920 whole entry): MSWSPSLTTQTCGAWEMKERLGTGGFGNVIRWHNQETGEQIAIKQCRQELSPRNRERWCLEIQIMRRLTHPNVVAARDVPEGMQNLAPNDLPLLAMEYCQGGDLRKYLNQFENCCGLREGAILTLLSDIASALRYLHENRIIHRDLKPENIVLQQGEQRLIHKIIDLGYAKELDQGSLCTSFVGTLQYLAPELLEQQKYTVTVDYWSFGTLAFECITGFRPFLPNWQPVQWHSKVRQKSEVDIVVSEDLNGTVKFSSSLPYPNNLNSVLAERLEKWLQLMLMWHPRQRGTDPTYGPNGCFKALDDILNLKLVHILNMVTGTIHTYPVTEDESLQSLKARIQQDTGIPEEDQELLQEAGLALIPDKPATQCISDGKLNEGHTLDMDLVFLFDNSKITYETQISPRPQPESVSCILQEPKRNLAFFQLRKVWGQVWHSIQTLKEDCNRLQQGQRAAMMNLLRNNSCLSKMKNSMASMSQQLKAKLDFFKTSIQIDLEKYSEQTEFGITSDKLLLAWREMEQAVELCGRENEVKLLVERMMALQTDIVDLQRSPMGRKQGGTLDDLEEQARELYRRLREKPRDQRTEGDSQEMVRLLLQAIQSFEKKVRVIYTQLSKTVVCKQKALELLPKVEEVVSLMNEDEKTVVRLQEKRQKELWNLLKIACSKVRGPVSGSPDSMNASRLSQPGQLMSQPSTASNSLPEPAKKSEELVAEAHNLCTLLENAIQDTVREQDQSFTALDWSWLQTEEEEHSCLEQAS
Chain of RAC-alpha serine/threonine-protein kinase (Homo sapiens) (P31749 whole entry): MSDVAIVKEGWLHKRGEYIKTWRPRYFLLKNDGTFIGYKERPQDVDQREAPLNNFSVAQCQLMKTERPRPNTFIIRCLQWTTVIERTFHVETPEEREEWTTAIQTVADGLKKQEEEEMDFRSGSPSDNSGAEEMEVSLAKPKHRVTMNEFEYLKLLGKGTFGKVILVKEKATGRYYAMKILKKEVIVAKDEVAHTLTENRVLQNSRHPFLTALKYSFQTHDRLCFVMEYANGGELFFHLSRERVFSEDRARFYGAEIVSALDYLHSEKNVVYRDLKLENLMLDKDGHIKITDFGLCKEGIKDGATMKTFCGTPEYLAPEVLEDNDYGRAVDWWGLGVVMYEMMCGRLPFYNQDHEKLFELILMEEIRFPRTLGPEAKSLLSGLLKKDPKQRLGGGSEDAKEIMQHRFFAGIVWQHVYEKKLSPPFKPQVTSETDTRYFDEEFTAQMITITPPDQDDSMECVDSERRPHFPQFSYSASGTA
Chain of Ribosomal protein S6 kinase alpha-5 (Homo sapiens) (O75582 whole entry, looked up): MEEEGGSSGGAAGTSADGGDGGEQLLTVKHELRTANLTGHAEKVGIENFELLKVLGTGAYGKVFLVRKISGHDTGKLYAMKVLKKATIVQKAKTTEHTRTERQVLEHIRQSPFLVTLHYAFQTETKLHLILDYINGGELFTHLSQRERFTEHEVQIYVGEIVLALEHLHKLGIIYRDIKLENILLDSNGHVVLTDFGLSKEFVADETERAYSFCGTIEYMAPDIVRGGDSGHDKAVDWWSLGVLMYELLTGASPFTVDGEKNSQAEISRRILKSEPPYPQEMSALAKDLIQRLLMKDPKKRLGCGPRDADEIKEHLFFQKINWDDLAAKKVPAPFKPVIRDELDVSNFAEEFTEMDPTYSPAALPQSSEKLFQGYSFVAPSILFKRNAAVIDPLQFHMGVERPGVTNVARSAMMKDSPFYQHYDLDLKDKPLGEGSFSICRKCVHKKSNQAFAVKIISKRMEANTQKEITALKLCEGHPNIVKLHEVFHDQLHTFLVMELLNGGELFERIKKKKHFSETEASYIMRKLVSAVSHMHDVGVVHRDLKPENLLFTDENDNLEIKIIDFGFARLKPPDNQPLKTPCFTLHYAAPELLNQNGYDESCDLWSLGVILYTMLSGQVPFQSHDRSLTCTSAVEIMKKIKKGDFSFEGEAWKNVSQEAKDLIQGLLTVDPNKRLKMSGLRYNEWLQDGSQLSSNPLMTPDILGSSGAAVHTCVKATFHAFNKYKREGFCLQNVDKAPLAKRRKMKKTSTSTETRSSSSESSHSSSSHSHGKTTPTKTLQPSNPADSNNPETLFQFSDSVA
Chain of Tyrosine-protein kinase CSK (Homo sapiens) (P41240 2-450 limits assumed): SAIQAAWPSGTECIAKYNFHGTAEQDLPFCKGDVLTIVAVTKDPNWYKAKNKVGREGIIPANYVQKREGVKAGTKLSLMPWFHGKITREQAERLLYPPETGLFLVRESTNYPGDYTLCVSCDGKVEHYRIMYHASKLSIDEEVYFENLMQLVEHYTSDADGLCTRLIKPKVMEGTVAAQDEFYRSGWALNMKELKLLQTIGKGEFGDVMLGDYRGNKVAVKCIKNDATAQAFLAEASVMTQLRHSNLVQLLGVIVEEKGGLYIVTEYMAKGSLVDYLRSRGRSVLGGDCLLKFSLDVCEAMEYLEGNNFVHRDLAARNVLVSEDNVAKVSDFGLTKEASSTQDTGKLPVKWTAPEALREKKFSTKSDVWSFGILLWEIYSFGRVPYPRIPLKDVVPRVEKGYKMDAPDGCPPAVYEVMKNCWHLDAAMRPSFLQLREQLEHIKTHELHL
Chain of Proto-oncogene tyrosine-protein kinase Src (Homo sapiens) (P12931 2-536 limits assumed): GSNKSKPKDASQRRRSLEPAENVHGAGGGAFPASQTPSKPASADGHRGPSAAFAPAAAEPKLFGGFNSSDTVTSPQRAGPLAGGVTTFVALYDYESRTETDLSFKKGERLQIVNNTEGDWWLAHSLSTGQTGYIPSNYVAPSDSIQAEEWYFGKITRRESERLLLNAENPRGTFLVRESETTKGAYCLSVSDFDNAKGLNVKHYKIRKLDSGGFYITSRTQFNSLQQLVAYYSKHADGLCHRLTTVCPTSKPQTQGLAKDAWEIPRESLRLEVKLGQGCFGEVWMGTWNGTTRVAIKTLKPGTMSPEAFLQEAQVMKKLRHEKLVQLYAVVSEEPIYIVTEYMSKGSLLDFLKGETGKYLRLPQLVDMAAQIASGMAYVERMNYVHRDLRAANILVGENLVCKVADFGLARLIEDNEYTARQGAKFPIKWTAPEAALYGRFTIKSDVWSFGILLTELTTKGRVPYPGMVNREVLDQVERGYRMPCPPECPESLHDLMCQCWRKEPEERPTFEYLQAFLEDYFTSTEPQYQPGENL

Structure (SMILES)	Activity [1]	Activity [2]	Activity [3]	Activity [4]	Activity [5]	pIC50 [6]	Activity (Saccharomyces cerevisiae)	pIC50 [7]	Activity [8]	pIC50 [9]	Activity [10]	Activity [11]	Activity [12]	Activity [13]	Activity [14]	Activity [15]	Activity [16]	Activity [17]	Activity [18]	Activity [19]	also measured
O=C1NC(=O)C2=C1c1cn(c3ncccc13)CCOCCOCCOCCOCCn1cc2c2cccnc21	94%	99%	96%	88%	100%	< 5.00	89%	< 5.00	103%	< 5.00	105%	97%	86%	95%	0%	101%	98%	85%	89%	88%	Activity [20]: 107%; Activity [21]: 132%; Activity [22]: 112%; Activity [23]: 69%; Activity [24]: 97%; Activity (Bos taurus): 94%; Activity [25]: 102%; Activity [26]: 96%; pIC50 [27]: < 5.00; pIC50 [28]: < 5.00; Activity [29]: 94%; Activity [30]: 102%; Activity [31]: 88%; pIC50 [32]: < 5.00; Activity [33]: 93%; Activity [34]: 89%; Activity [35]: 104%; pIC50 [36]: < 5.00
O=C1NC(=O)C2=C1c1cn(c3ncccc13)CCOCCOCCOCCn1cc2c2cccnc21	90%	88%	90%	84%	67%	< 5.00	84%	< 5.00	84%	< 5.00	82%	97%	85%	92%	0%	97%	100%	97%	61%	85%	Activity [20]: 110%; Activity [21]: 129%; Activity [22]: 130%; Activity [23]: 15%; Activity [24]: 91%; Activity (Bos taurus): 88%; Activity [25]: 97%; Activity [26]: 77%; pIC50 [27]: 5.93; pIC50 [28]: < 5.00; Activity [29]: 51%; Activity [30]: 88%; Activity [31]: 71%; pIC50 [32]: < 5.00; Activity [33]: 92%; Activity [34]: 90%; Activity [35]: 105%; pIC50 [36]: < 5.00
